Results on 29 compounds are retold here after ChEMBL document CHEMBL3870315, “Design, synthesis and biological evaluation of novel cholesteryl ester transfer protein inhibitors bearing a cycloalkene scaffold” (Eur J Med Chem, 2016).

Structures are written as SMILES. Calls of active or inactive are those of the source. The rule behind the calls is not given here.

In series [1] the target is T1, Cholesteryl ester transfer protein (Homo sapiens, UniProt P11597).
T1 sequence (P11597 whole entry): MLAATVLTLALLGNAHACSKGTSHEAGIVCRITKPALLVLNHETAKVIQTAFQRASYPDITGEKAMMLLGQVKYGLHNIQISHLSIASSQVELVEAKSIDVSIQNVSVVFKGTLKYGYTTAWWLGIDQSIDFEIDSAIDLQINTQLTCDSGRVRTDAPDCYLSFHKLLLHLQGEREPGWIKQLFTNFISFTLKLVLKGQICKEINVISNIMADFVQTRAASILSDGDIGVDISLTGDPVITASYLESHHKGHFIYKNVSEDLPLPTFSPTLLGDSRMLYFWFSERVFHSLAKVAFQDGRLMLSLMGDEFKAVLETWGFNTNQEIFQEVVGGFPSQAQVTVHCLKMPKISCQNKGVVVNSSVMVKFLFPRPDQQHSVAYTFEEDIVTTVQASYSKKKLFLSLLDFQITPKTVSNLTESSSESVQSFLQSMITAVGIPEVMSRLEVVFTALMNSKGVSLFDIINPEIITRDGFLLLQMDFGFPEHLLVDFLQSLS
Put plainly: Inhibition of recombinant CETP (unknown origin) assessed as inhibition of BODIPY-labeled cholesteryl transfer to fluorescent substrate by fluorimetric assay.

The subject of series [2] is Syrian golden hamster. Put plainly: In vivo inhibition of CETP in high-fat fed syrian hamster model assessed as increase in plasma HDL-cholesterol level at 30 mg/kg, po administered once daily for 5 days measured 2 hrs post last dose relative to control. In kind it is functional. Put shortly:
(§1)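 Male Syrian golden hamsters, 8 weeks old and about 110–120 g, fed a diet with 10% lard oil and 3% cholesterol for 4 weeks, then randomized into four groups. Oral dosing once daily for 5 days in 10% ethanol/10% hydrogenated castor oil/80% water, with a vehicle control group. Animals were fasted 16 h before bleeding. Retro-orbital blood was taken at baseline and 2 h after the last dose. Plasma HDL-C was measured on a chemistry analyser and expressed as percent change. Mean ± SEM.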

For series [3], the system named is Syrian golden hamster. Put plainly: In vivo inhibition of CETP in po dosed high-fat fed syrian hamster model assessed as increase in plasma HDL-cholesterol level administered once daily for 5 days measured 2 hrs post last dose. Type of series: functional, organism-based. As to conditions: Mesocricetus auratus. Put shortly: as §1
The nature of series [4]: Cmax in Sprague-Dawley rat at 50 mg/Kg, po. Type of series: ADME. Also on record: dose 50 mg/Kg, route oral. As to conditions: in vivo. Put shortly:
(§2)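 Four adult male Sprague-Dawley rats, fasted 16 h, given a single oral dose of 50 mg/kg suspended in 10% ethanol/10% hydrogenated castor oil/80% water. Heparinized blood was drawn at 0.5–36 h (15 time points) and centrifuged at 3000 rpm for 15 min. Plasma was stored at -70°C until analysis.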

Series [5] in a line: Tmax in Sprague-Dawley rat at 50 mg/Kg, po. In kind it is ADME. Particulars: in vivo. Put shortly:
as §2

Series [6] in a line: Terminal half life in Sprague-Dawley rat at 50 mg/Kg, po. Type of series: ADME. As to conditions: in vivo, read-out: beta t1/2 (converted). In a few lines: as §2
The nature of series [7]: AUC in Sprague-Dawley rat at 50 mg/Kg, po. In kind it is ADME. Particulars: in vivo. In a few lines:
as §2

In series [8] the test system is Syrian golden hamster. Put plainly: In vivo inhibition of CETP in high-fat fed syrian hamster model assessed as increase in plasma HDL-cholesterol level at 50 mg/kg, po administered once daily for 5 days measured 2 hrs post last dose relative to control. Type of series: functional, Mesocricetus auratus. Also on record: scale not given: the % may be the effect or the level left. In a few lines: as §1

For the compound `COc1ccc(C(C)C)cc1C1=C(CN(Cc2cc(C(F)(F)F)cc(C(F)(F)F)c2)c2ncc(Br)cn2)CC(C)(C)CC1`, in series [1], the IC50 is above 50000 nM.
With `COc1cc(F)c(C(C)C)cc1-c1ccc(C(F)(F)F)cc1CN1C(=O)O[C@H](c2cc(C(F)(F)F)cc(C(F)(F)F)c2)[C@@H]1C`, the outcome in series [2] (Mesocricetus auratus) was Active.
For the compound `COc1ccc(C(C)C)cc1C1=C(CN(Cc2cc(C(F)(F)F)cc(C(F)(F)F)c2)c2ncc(-c3cnn(C)c3)cn2)CCCCC1`, in series [1], the half-inhibitory concentration (IC50) came to 1620 nM.
As to `COc1ccc(C(C)C)cc1C1=C(CN(Cc2cc(C(F)(F)F)cc(C(F)(F)F)c2)c2ncc(-c3cccs3)cn2)CC(C)(C)CC1`, the concentration for half-maximal inhibition (IC50) in series [1] is above 50000 nM.
Same read-out and setting: to `COc1ccc(C(C)C)cc1C1=C(CN(Cc2cc(C(F)(F)F)cc(C(F)(F)F)c2)c2ncc(N3CCC(N)CC3)cn2)CC(C)(C)CC1` belongs 170 nM; to `COc1ccc(C(C)C)cc1C1=C(CN(Cc2cc(C(F)(F)F)cc(C(F)(F)F)c2)c2ncc(N3CCC(NC(C)=O)CC3)cn2)CC(C)(C)CC1`, 520 nM; to `COc1ccc(C(C)C)cc1C1=C(CN(Cc2cc(C(F)(F)F)cc(C(F)(F)F)c2)c2ncc(O)cn2)CC(C)(C)CC1`, 3520 nM.
On the same count and under the same terms, to `COc1ccc(C(C)C)cc1C1=C(CN(Cc2cc(C(F)(F)F)cc(C(F)(F)F)c2)c2ncc(OCCCC(=O)O)cn2)CC(C)(C)CC1` belongs 300 nM; to `COc1ccc(C(C)C)cc1C1=C(CN(Cc2cc(C(F)(F)F)cc(C(F)(F)F)c2)c2ncc(-c3cnn(C)c3)cn2)CCc2ccccc21`, 220 nM; to `COCCOc1cnc(N(CC2=C(c3cc(C(C)C)ccc3OC)CCC(C)(C)C2)Cc2cc(C(F)(F)F)cc(C(F)(F)F)c2)nc1`, 420 nM.
Still for that read-out and setting: then `COc1ccc(C(C)C)cc1C1=C(CN(Cc2cc(C(F)(F)F)cc(C(F)(F)F)c2)c2ncc(N3CCC(C(=O)O)CC3)cn2)CC(C)(C)CC1`, with 370 nM; and `COC(=O)N(CC1=C(c2cc(C(C)C)ccc2OC)CCC(C)(C)C1)Cc1cc(C(F)(F)F)cc(C(F)(F)F)c1`, with 21000 nM; and `COC(=O)COc1cnc(N(CC2=C(c3cc(C(C)C)ccc3OC)CCC(C)(C)C2)Cc2cc(C(F)(F)F)cc(C(F)(F)F)c2)nc1`, with 910 nM.
On to `COc1ccc(C(C)C)cc1C1=C(CN(Cc2cc(C(F)(F)F)cc(C(F)(F)F)c2)c2ncc(-c3cnn(C)c3)cn2)CC(C(C)(C)C)CC1` (stereo unspecified), for which the half-maximal inhibitory concentration (IC50) in series [1] came out at 70 nM.
`COc1ccc(C(C)C)cc1C1=C(CN(Cc2cc(C(F)(F)F)cc(C(F)(F)F)c2)c2ncc(N3CCOCC3)cn2)CC(C)(C)CC1`: the IC50 in series [1] was found to be 860 nM.
The same measure, in the same setting: to `COc1ccc(C(C)C)cc1C1=C(CN(Cc2cc(C(F)(F)F)cc(C(F)(F)F)c2)c2ncc(-c3ccnn3C)cn2)CC(C)(C)CC1` belongs above 50000 nM; to `COc1ccc(C(C)C)cc1C1=C(CN(Cc2cc(C(F)(F)F)cc(C(F)(F)F)c2)C(=O)OCc2ccccc2)CC(C)(C)CC1`, above 50000 nM; to `COc1ccc(C(C)C)cc1C1=C(CN(Cc2cc(C(F)(F)F)cc(C(F)(F)F)c2)c2ncc(-c3cnn(C)c3)cn2)CCCC1`, 930 nM.
For the compound `COc1ccc(C(C)C)cc1C1=C(CN(Cc2cc(C(F)(F)F)cc(C(F)(F)F)c2)c2ncc(-c3cnn(C)c3)cn2)c2ccccc2CC1`, the 50% inhibitory concentration (IC50) in series [1] was determined as 6630 nM.
Still for that read-out and setting: to `COc1ccc(C(C)C)cc1C1=C(CN(Cc2cc(C(F)(F)F)cc(C(F)(F)F)c2)c2ncc(OCCO)cn2)CC(C)(C)CC1` belongs 190 nM; to `COc1ccc(C(C)C)cc1C1=C(CN(Cc2cc(C(F)(F)F)cc(C(F)(F)F)c2)c2ncc(N3CCNCC3)cn2)CC(C)(C)CC1`, 350 nM.
For `COc1ccc(C(C)C)cc1C1=C(CN(Cc2cc(C(F)(F)F)cc(C(F)(F)F)c2)c2ncc(-c3cnn(C)c3)cn2)CC(C)(C)CC1`, the IC50 in series [1] is 70 nM. Also, the Activity entry in series [3] was “Dose-dependent effect”; in series [2] it was 9.3%; in series [8], 27.9%. Moreover, the highest level in series [4] (Cmax) was 697 ng/mL. For the same compound, the Tmax in series [5] worked out at 2.5 h. Moreover, in series [6], the half-life was 11.1 h. For the same compound, the AUC in series [7] worked out at 6990 ng·h/mL.
Turning to `COc1ccc(C(C)C)cc1C1=C(CN(Cc2cc(C(F)(F)F)cc(C(F)(F)F)c2)c2ncc(OCC(=O)O)cn2)CC(C)(C)CC1`, the IC50 in series [1] came out at 360 nM.
As to `COc1ccc(C(C)C)cc1C1=C(CN(Cc2cc(C(F)(F)F)cc(C(F)(F)F)c2)c2ncc(-c3cnn(C)c3)cn2)CC(C)CC1` (stereo unspecified), the 50% inhibitory concentration (IC50) in series [1] came out at 60 nM.
On the same count and under the same terms, to `COc1ccc(C(C)C)cc1C1=C(CN(Cc2cc(C(F)(F)F)cc(C(F)(F)F)c2)c2ncc(-c3cnn(C)c3)cn2)CCC1` belongs 2760 nM; to `COc1ccc(C(C)C)cc1C1=C(CN(Cc2cc(C(F)(F)F)cc(C(F)(F)F)c2)c2ncc(-c3c(C)noc3C)cn2)CC(C)(C)CC1`, above 50000 nM.
Still for that read-out and setting: then `CCC1CCC(c2cc(C(C)C)ccc2OC)=C(CN(Cc2cc(C(F)(F)F)cc(C(F)(F)F)c2)c2ncc(-c3cnn(C)c3)cn2)C1` (stereo unspecified), with 80 nM.
On to `COc1ccc(C(C)C)cc1C1=C(CN(Cc2cc(C(F)(F)F)cc(C(F)(F)F)c2)C(=O)OCC(C)C)CC(C)(C)CC1`, for which the IC50 in series [1] was above 50000 nM.
The same measure, in the same setting: then `COc1ccc(C(C)C)cc1C1=C(CN(Cc2cc(C(F)(F)F)cc(C(F)(F)F)c2)c2ncc(N3CCN(C)CC3)cn2)CC(C)(C)CC1`, with 2070 nM.
